According to PubChem BioAssay AID623913 (Johns Hopkins Ion Channel Center, 2012):
Active and inactive are the calls of the source.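 How the source made its calls: active means KCNQ2 potassium channel blocked by over 30% at some tested dose, with a dose response curve fitted; inactive means no blocking at any dose, or no fitted curve.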

Target: Potassium voltage-gated channel subfamily KQT member 2 (Rattus norvegicus) (UniProt O88943)
Experiment: block of rat KCNQ2 potassium current – cell-based, FluxOR thallium flux, concentration-response, set 4, selectivity assay for KCNK9 inhibitor project, SAR follow-up (AID 623913)
Details: KCNQ2 cells, FluxOR thallium flux fluorescence
Method in brief: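 Material: KCNQ2-expressing CHO cells | Probe or stimulus: K+/Tl+ stimulus buffer (5x stock K2SO4 plus Tl2SO4) | Incubation: FluxOR dye loading 90 min, compound exposure 20 min, both room temperature | Signal: FluxOR thallium flux fluorescence, kinetic read | Benchmarks: XE-991 control | Replicates: at least duplicate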

Sequence of Potassium voltage-gated channel subfamily KQT member 2 (Rattus norvegicus) (O88943 whole entry, looked up): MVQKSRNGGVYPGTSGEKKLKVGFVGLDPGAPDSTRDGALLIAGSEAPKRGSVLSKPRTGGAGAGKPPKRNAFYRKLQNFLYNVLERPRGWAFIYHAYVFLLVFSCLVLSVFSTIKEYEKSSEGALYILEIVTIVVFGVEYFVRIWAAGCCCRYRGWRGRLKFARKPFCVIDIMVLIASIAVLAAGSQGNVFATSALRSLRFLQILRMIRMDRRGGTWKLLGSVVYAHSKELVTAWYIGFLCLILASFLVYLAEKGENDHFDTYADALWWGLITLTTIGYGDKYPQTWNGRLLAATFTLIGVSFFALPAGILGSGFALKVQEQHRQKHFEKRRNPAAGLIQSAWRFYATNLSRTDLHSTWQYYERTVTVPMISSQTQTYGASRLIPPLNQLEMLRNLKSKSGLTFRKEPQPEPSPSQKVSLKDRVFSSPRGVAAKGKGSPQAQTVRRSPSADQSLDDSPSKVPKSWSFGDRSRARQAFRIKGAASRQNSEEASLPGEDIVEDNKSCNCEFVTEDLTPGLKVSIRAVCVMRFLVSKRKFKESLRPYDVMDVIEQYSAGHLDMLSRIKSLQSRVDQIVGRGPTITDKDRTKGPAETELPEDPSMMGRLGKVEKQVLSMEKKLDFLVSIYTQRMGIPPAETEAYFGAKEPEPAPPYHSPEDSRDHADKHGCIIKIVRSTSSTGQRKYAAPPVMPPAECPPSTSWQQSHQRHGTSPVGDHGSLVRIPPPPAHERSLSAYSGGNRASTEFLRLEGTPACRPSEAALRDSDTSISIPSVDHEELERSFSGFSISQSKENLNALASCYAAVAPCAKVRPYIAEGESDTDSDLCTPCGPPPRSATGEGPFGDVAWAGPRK

IC50, active:
COc1ccc(C(=O)CCSc2nnc(-c3ccco3)n2C(C)C2CC3CCC2C3)cc1OC (stereo not given) 11.1 µM

Same assay, conditions: KCNQ2 cells, FluxOR thallium flux fluorescence; at 30 µM (top of the series)

Thallium flux ratio, lower = inhibition, inactive:
CC(C1CC2CCC1C2)n1c(N)nnc1-c1ccco1 (stereo not given)
COc1cccc(-c2n[nH]c(=S)n2[C@H](C)[C@@H]2CC3CC[C@H]2C3)c1
CCCC(=O)C1CCN(c2ncnc3c2CN(C(=O)c2ccc(-c4ccccc4)cc2)CC3)CC1
C[C@@H]([C@@H]1CC2CC[C@H]1C2)n1c(-c2ccco2)n[nH]c1=S
CC(C1CC2CCC1C2)n1c(SCCN2CCOCC2)nnc1-c1ccco1 (stereo not given)
COc1ccc(CC(=O)NCc2ccccc2-c2ccccc2C(=O)NCc2ccc(F)cc2F)cc1
C[C@H]([C@@H]1CC2CC[C@H]1C2)n1c(-c2ccco2)n[nH]c1=S
CC(C1CC2CCC1C2)n1c(SCCc2cccc(O)c2)nnc1-c1ccco1 (stereo not given)
C[C@H](C1CCCCC1)n1c(-c2ccccc2F)n[nH]c1=S
C[C@@H]([C@@H]1CC2CC[C@H]1C2)n1c(-c2ccsc2)n[nH]c1=S
C[C@H]([C@@H]1CC2CC[C@H]1C2)n1c(-c2ccccc2F)n[nH]c1=S
CC(C1CC2CCC1C2)n1c(SCCc2ccccn2)nnc1-c1ccco1 (stereo not given)
CC(C1CC2CCC1C2)n1c(-c2ccco2)nn(CCc2ccncc2)c1=S (stereo not given)
COc1cccc(CCSc2nnc(-c3ccco3)n2C(C)C2CC3CCC2C3)c1 (stereo not given)
CC(C1CCN(C)CC1)n1c(-c2ccco2)n[nH]c1=S (stereo not given)
COc1ccc(NC(=O)CSc2nnc(-c3ccco3)n2C(C)C2CC3CCC2C3)cc1OC (stereo not given)
CC(C1C[C@H]2CCC1C2)n1c(-c2ccsc2)n[nH]c1=S (stereo not given in full)
C[C@H]([C@@H]1CC2CC[C@H]1C2)n1c(-c2ccsc2)n[nH]c1=S
COc1ccc(CSc2nnc(-c3ccco3)n2C(C)C2CC3CCC2C3)cc1OC (stereo not given)
CC([C@@H]1CC2CC[C@H]1C2)n1c(-c2ccsc2)n[nH]c1=S (stereo not given in full)
COc1cccc(-c2n[nH]c(=S)n2[C@H](C)C2CCCCC2)c1
CC(C1CC2CCC1C2)n1c(SCC(=O)N2CCN(C)CC2)nnc1-c1ccco1 (stereo not given)
COc1cccc(-c2nnc(SSc3nnc(-c4cccc(OC)c4)n3C(C)C3CC4CCC3C4)n2C(C)C2CC3CCC2C3)c1 (stereo not given)
C[C@H](C1CCCCC1)n1c(-c2ccsc2)n[nH]c1=S
